This is an account of results in ChEMBL document CHEMBL1255431, “Inhibitors of Leishmania GDP-mannose pyrophosphorylase identified by high-throughput screening of small-molecule chemical library” (Antimicrob Agents Chemother, 2010).

The test system of data set [1] is Leishmania major. In words: Antileishmanial activity Leishmania major V121 amastigotes. It counts as functional, organism-based. In outline:
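Ex vivo amastigotes purified from lesions of L. major-infected CBA nu/nu mice, resuspended in M199. Exposed 24 h to 2-fold dilutions from 100 μM to 49 nM. 10^6 parasites per well, in duplicate. Viability by CellTiter blue, read at 550 nm with 630 nm reference. IC50 against nontreated controls.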

For data set [2], the system named is Leishmania major. In words: Antileishmanial activity Leishmania major V121 amastigotes infected in mouse bone marrow-derived macrophage assessed as inhibition of parasite proliferation after 48 hrs by Giemsa staining. It counts as functional, organism-based. The method in brief: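 Intracellular proliferation format in mouse bone marrow-derived macrophages, with amastigotes used for infection. Infected cells on duplicate coverslips exposed to compound for 48 h, then washed, methanol-fixed and Giemsa-stained. Percentage of infected cells counted microscopically.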

Data set [3] concerns Leishmania major. In words: Antileishmanial activity Leishmania major V121 promastigotes infected in mouse bone marrow-derived macrophage assessed as mild inhibition of cell invasion at 30 uM after 48 hrs by microscopy. It counts as functional, organism-based.
The nature of data set [4]: Cytotoxicity against HFF by Cell titer blue assay. It counts as cell-based. The settings on record: human, HFF cells. The method in brief: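 Primary human foreskin fibroblasts grown in DMEM with 10% HI-FBS, 37°C, 5% CO2. Compound toxicity measured by CellTiter blue viability, concentrations up to 100 μM.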
The test system of data set [5] is Leishmania major. In words: Antileishmanial activity Leishmania major V121 promastigotes infected in mouse bone marrow-derived macrophage assessed as inhibition of cell invasion after 48 hrs by microscopy. It counts as functional, organism-based.
A short description of data set [6]: Inhibition of Leishmania major recombinant GDP-mannose pyrophosphorylase expressed in Escherichia coli […] by fluorescence assay. In outline:
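Recombinant His6-tagged L. major GDP-MP, expressed in E. coli BL21(DE3)pLysS and purified on Talon resin. Buffer: 25 mM Tris-HCl pH 7.5, 4 mM MgCl2, 150 mM NaCl, 0.02% Tween 20, 0.4 mg/ml OVA. Final 5 μM M-1-P and 1.3 μM GTP, with inorganic pyrophosphatase coupling. Pi detected by MDCC phosphate sensor, Ex430/Em480, read each minute for 10 min.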

Data set [7] relates to Leishmania major. In words: Antileishmanial activity Leishmania major V121 amastigotes isolated from infected […] CBA nu/nu at 10 to 30 uM after 48 hrs by microscopy. It counts as functional, organism-based.
Data set [8] concerns Leishmania major. In words: Antileishmanial activity Leishmania major V121 amastigotes infected in mouse bone marrow-derived macrophage assessed as inhibition of cell invasion after 48 hrs by microscopy. Type of data set: functional, organism-based.
For data set [9], the system named is Leishmania major. The data set can be described thus: Antileishmanial activity Leishmania major V121 amastigotes infected in mouse bone marrow-derived macrophage assessed as complete inhibition of cell invasion at 30 uM after 48 hrs by microscopy. Type of data set: functional, organism-based.
For data set [10], the system named is Leishmania major. The data set can be described thus: Antileishmanial activity Leishmania major V121 promastigotes infected in mouse bone marrow-derived macrophage assessed as inhibition of cell invasion at 10 uM after 48 hrs by microscopy. It counts as functional, organism-based.
The nature of data set [11]: Cytotoxicity against mouse bone marrow-derived macrophages at 30 uM after 48 hrs by Cell titer blue assay. Type of data set: cell-based. The conditions noted are these: macrophage. Background: Resazurin is reduced to fluorescent resorufin, in cell work by metabolically active cells.
The test system of data set [12] is Leishmania major. The data set can be described thus: Antileishmanial activity Leishmania major V121 amastigotes isolated from infected […] CBA nu/nu after 48 hrs by microscopy. It counts as functional, organism-based.
Data set [13] deals with Leishmania major. The data set can be described thus: Antileishmanial activity Leishmania major V121 promastigotes infected in mouse bone marrow-derived macrophage assessed as complete inhibition of cell invasion at 30 uM after 48 hrs by microscopy. It counts as functional, organism-based.
Data set [14] deals with Leishmania major. In words: Antileishmanial activity Leishmania major V121 amastigotes infected in mouse bone marrow-derived macrophage assessed as mild inhibition of cell invasion at 30 uM after 48 hrs by microscopy. Type of data set: functional, organism-based.
Data set [15] has as its system Leishmania major. The data set can be described thus: Antileishmanial activity Leishmania major V121 amastigotes isolated from infected […] CBA nu/nu at 10 to 40 uM after 48 hrs by microscopy. Type of data set: functional, organism-based.

Each structure is given as a SMILES string. Calls of active or inactive are those of the source. No cut-off for these calls is given here. Where only a bound is given, the exact number is not on record here.

As to `C[C@@H]1[C@H](O)[C@@H](C)/C=C/C=C/C=C/C=C/C=C/C=C/C=C/[C@H](O[C@@H]2O[C@H](C)[C@@H](O)[C@H](N)[C@@H]2O)C[C@@H]2O[C@](O)(C[C@@H](O)C[C@@H](O)[C@H](O)CC[C@@H](O)C[C@@H](O)CC(=O)O[C@H]1C)C[C@H](O)[C@H]2C(=O)O` [AMPHOTERICIN B], the IC50 in the data set on Leishmania major [1] turned out to be 1.6 µM; in the data set with Leishmania major [2], 0.5 µM.

Regarding `Clc1ccc2c(N3CCN(Cc4ccc(-c5ccccc5)cc4)CC3)ccnc2c1`, the IC50 in the data set with Leishmania major [1] came out at 32.6 µM; with Leishmania major [5] (V121, 48 h) it was 17.6 µM; in the data set on Leishmania major [2], 11.7 µM. Moreover, the inhibition result in the data set with Leishmania major [3] was “Active”. Also, in data set [4], the CC50 was more than 100 µM.

As to `COc1ccc(-c2csc3c2C2=NCCN2C=N3)cc1OC`, the results for the IC50 (in the data set on Leishmania major [1]; in data set [6]) were more than 100 µM and 7.54 µM, respectively. Also, the inhibition result in the data set with Leishmania major [3] was “Active”.

Consider `Cc1ccc2c(n1)[nH]c1ccccc12`, for which the IC50 in the data set with Leishmania major [1] was 96.8 µM; in data set [6], 5.53 µM; in the data set with Leishmania major [2], more than 30 µM. Moreover, the inhibition result in the data set with Leishmania major [3] is “Active”. This molecule also gave a CC50 in data set [4] of more than 100 µM.

Turning to `CN(C)Cc1c(O)ccc2c(=O)c(-c3cnn(-c4ccccc4)c3)coc12`, the IC50 with Leishmania major [1] is 73.4 µM; in data set [6] it was 4.12 µM; with Leishmania major [2], more than 30 µM. In addition, the inhibition result in the data set with Leishmania major [3] is “Active”. In [4], this molecule showed a CC50 of more than 100 µM.

As to `COc1ccc2c(=O)c(C(=O)O)csc2c1`, the IC50 is more than 100 µM in the data set with Leishmania major [1] and 8.25 µM in [6]. In addition, in the data set with Leishmania major [3], the inhibition entry is “Active”.

Turning to `Fc1cccc(Cl)c1Cc1nn2c(-c3ccccc3)nnc2s1`, the IC50 in the data set with Leishmania major [1] is more than 100 µM; in data set [6], 2.98 µM. For the same molecule, the inhibition entry in the data set on Leishmania major [3] was “Active”.

For the molecule `Clc1ccc(C2=NN3C(c4ccccc4)=NNC3S2)c(Cl)c1` (stereo not given), the IC50 in the data set on Leishmania major [1] was more than 100 µM; in data set [6], 2.93 µM. Moreover, the inhibition result with Leishmania major [3] was “Active”.

As to `COc1ccc(-c2nnc3sc(-c4ccc(F)cc4)nn23)cc1`, the results for the IC50 (in the data set on Leishmania major [1]; in data set [6]) were more than 100 µM and 4.45 µM, respectively. For the same molecule, the inhibition entry with Leishmania major [3] is “Active”.

As to `CCCc1cc(-c2nn3c(-c4ccccc4)nnc3s2)n(CC)n1`, the IC50 in the data set with Leishmania major [1] was more than 100 µM; in data set [6], 1.26 µM. Besides, in the data set on Leishmania major [3], the inhibition entry was “Active”.

On to `Cc1ccccc1Cc1nnc2sc(-c3ccc(Cl)cc3)nn12`, for which the IC50 is more than 100 µM with Leishmania major [1] and 1.09 µM in data set [6]. In the data set on Leishmania major [3], the inhibition entry is “Active”.

In the case of `CCn1nc(C)cc1-c1nnc2sc(Cc3c(F)cccc3Cl)nn12`, the IC50 in the data set with Leishmania major [1] was more than 100 µM; in data set [6], 1.05 µM. Also, the inhibition result with Leishmania major [3] is “Active”.

In the case of `CCOC(=O)C/C(=N/O)c1nnn[nH]1`, the IC50 in the data set with Leishmania major [1] is more than 100 µM; in [6], 7.28 µM. In addition, the inhibition entry in the data set with Leishmania major [3] was “Active”.

Take `CCc1nnc(N2C(=O)C3C4C=CC(C4)C3C2=O)s1` (stereo not given): the IC50 in the data set with Leishmania major [1] is more than 100 µM; in [6], 3.53 µM. Moreover, the inhibition result in the data set with Leishmania major [3] is “Active”.

With `Cc1ccc(/C=C2/C(=O)NN(c3ccc(F)cc3)C2=O)o1`, the IC50 in the data set with Leishmania major [1] is 90.7 µM; in data set [6], 10.7 µM; with Leishmania major [2] it was more than 30 µM. Moreover, the inhibition result in the data set with Leishmania major [3] was “Active”. Besides, the CC50 in [4] is more than 100 µM.

Take `Clc1ccc2c(N3CCN(Cc4ccccc4)CC3)ccnc2c1`: the figures for the IC50 with Leishmania major [1] and with Leishmania major [2] were 62.2 µM and more than 30 µM, respectively. Besides, in the data set with Leishmania major [7], the outcome was Active. Moreover, the inhibition entry in the data set on Leishmania major [3] was “Active”. Also, the inhibition result in the data set on Leishmania major [8] and with Leishmania major [5] was “Dose-dependent effect” in each case.

Regarding `Cc1cc(C)nc(SCc2nn3c(-c4ccccc4)nnc3s2)n1`, the IC50 in the data set with Leishmania major [1] is more than 100 µM; in [6], 3.95 µM. In the data set with Leishmania major [3], the inhibition result was “Active”.

`COC(=O)c1c(O)c(C#N)c2n(c1=O)CCc1cc(OC)c(OC)cc1-2`: the IC50 with Leishmania major [1] is 52.6 µM; in data set [6], 2.44 µM; in the data set with Leishmania major [2] it was more than 30 µM. For the same molecule, the inhibition entry with Leishmania major [3] and with Leishmania major [9] was “Active” in each case. The same molecule had a CC50 in data set [4] of more than 100 µM.

Turning to `COc1ccc(CCC2=Nc3ccccc3S(=O)(=O)N2)cc1`, in [6], the IC50 amounted to 5.31 µM. The inhibition result with Leishmania major [3] is “Active”.

Consider `Cc1ccc(C(=O)N2CCN(c3ccnc4cc(Cl)ccc34)CC2)cc1`, for which the inhibition result in the data set with Leishmania major [10] is “inactive”. The IC50 with Leishmania major [1] is 70.6 µM; in the data set with Leishmania major [2], more than 30 µM. The outcome in the data set with Leishmania major [7] was Active. Besides, the inhibition result in the data set with Leishmania major [3] is “Active”. The inhibition result in the data set on Leishmania major [8] and in the data set on Leishmania major [5] was “Dose-dependent effect” each time.

For `c1ccc2c(-c3cnc4n3CCS4)c[nH]c2c1`, the results for the IC50 (in the data set on Leishmania major [1]; in data set [6]; with Leishmania major [2]) were 78 µM, 0.49 µM and more than 30 µM, respectively. Further, the inhibition entry in the data set on Leishmania major [3] and in the data set on Leishmania major [9] was “Active” in each case. The same molecule registered a CC50 in data set [4] of more than 100 µM.

With `CCn1nc(C)cc1-c1nnc2sc(-c3ccc(C)cc3)nn12`, the Activity result in data set [11] was “Toxic”. For the same molecule, the IC50 with Leishmania major [1] was 88.9 µM; in data set [6] it was 1.37 µM. Besides, the inhibition entry in the data set on Leishmania major [3] is “Active”. For the same molecule, the CC50 in data set [4] is more than 100 µM.

Turning to `CN1CCN(c2ccnc3cc(Cl)ccc23)CC1`, the 50% inhibitory concentration (IC50) in the data set on Leishmania major [1] is more than 100 µM. Also, the inhibition result in the data set with Leishmania major [3] is “Active”.

Turning to `Cc1ccc2[nH]c(CCC3CCCCC3)nc2c1`, in data set [11], the Activity result is on record as “Toxic”. The IC50 in the data set on Leishmania major [1] was 23.7 µM; in [6], 1.56 µM. Further, the inhibition entry in the data set on Leishmania major [3] is “Active”. In addition, the CC50 in data set [4] was more than 100 µM.

Consider `Cc1ccc(N2NC(=O)/C(=C/c3cc4c(cc3Cl)OCO4)C2=O)cc1C`, for which the IC50 is 25.1 µM in the data set with Leishmania major [1], 5.75 µM in [6] and more than 30 µM in the data set on Leishmania major [2]. Besides, the inhibition result in the data set on Leishmania major [3] was “Active”. Further, the CC50 in data set [4] was more than 100 µM.

On to `CC(C)(C)c1ccc(CN2CCN(c3ccnc4cc(Cl)ccc34)CC2)cc1`, for which the result in the data set on Leishmania major [12] and in the data set on Leishmania major [15] was Active. The inhibition entry in the data set with Leishmania major [13] and with Leishmania major [14] was “Active” throughout. The IC50 in the data set on Leishmania major [1] worked out at 62.3 µM; in data set [6] it was 0.58 µM; in the data set with Leishmania major [2], 21.9 µM. The molecule also came in with a CC50 in [4] of more than 100 µM. The inhibition entry in the data set on Leishmania major [8], in the data set on Leishmania major [5] and in the data set with Leishmania major [2] was “Dose-dependent effect” in each case.

By IC50 is commonly meant the concentration that inhibits the measured activity by half. What is called CC50 is the concentration giving 50% cytotoxicity. Read a high CC50 as lower toxicity to the cells.
